From PubChem
Rows were chosen to be rich in hits. Some 3.5% of all compounds tested hit in one or more screens of this group.
DENV2 CPE: inhibitors of DENV2 cytopathic effect, primary screen, cell-based, plate reader, single concentration | CPE inhibition, % at 9.99 µM | AID 651640, 2012 | 350,000 compounds, 1.7% hits | DENV2-infected cells, cytopathic effect rescue; in the data active means CPE inhibition above about 20%, passing the limit was not always enough; inconclusive means no clear call, values can overlap the other calls; tested in BHK-21 cells;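 further: 0% = median of neutral control wells and 100% = median of positive control wells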
FN deposition inh: inhibitors of fibronectin matrix deposition, primary screen, AH1F cells, Alexa488-fibronectin fluorescence, plate reader; AH1F fibroblasts, overnight; inhibition, % at 12.6 µM; 350,000 compounds, 0.086% hits;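 active means mean inhibition across replicates of 30% or more, regardless of how many single replicates reach that level; inconclusive means mean under 30% yet at least half of replicates reach 30%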;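 further: positive control wells lacked labelled fibronectin entirely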
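test system = AH1F fibroblasts assembling fluorescent fibronectin matrix | quantity = 10000 AH1F cells per well | buffer or medium = DMEM plus 2% serum, read in PBS | doses = single dose, pinned | incubation = 1 h cell attachment, overnight exposure to compound and label | detection = fluorescence at 485 nm excitation, 525 nm emission | read-out basis = inhibition from reduced deposited-fibronectin fluorescence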
PglD DTNB: C. jejuni PglD acetyltransferase inhibitors, primary screen, biochemical, DTNB colorimetric, single point; UDP-N-acetylbacillosamine N-acetyltransferase PglD (Campylobacter jejuni); purified PglD enzyme, DTNB colorimetric CoA detection; inhibition, % at 12.5 µM; 360,000 compounds, 0.098% hits; in the data active means inhibition above about 16%, passing the limit was not always enough; inconclusive means no clear call, values can overlap the other calls
Ecoli rRNA inh: reduced GFP signal of wild-type E. coli, primary screen, bacterial rRNA inhibitor project, GFP/RFP fluorescence, OD600, single point; E. coli WT GFP vs humanized-ribosome RFP mutants, 24 h; stronger effect = lower value; DMSO median 0, no signal -100; GFP signal change (wild-type ribosome), % (test concentration not listed); 350,000 compounds, 1.6% hits; AID 720706, 2013;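 active means significant combined selectivity score with lowered wild-type GFP, culture density cut under 30%, mutant RFP and density less affected; inactive means any of these conditions unmet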
HIV Env fusion: inhibitors of HIV-1 Env-driven cell-cell fusion, primary screen, HeLa-JRFL effector, CEM21 target cells, luciferase; inhibition, % at 12.3 µM; 360,000 compounds, 1.1% hits;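 active means mean replicate inhibition score of at least 50 and every replicate individually at or above 50; inconclusive means only one of the two criteria met; inactive means mean below 50 and not all replicates reaching 50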;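 further: 0% = plate neutral controls and 100% = maraviroc near 300 nM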
PGC1a acetyl inh: inhibitors of PGC1a acetylation signal, primary screen, cell-based, U2OS, AlphaScreen, inhibitor mode. AlphaScreen anti-acetyl-lysine; with virally co-expressed GCN5 acetyltransferase. inhibition, % at 15.6 µM. AID 651687, 2012. 350,000 compounds, 0.17% hits;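 active means every replicate shows inhibition of at least 40%; inconclusive means mean inhibition at least 40% but some replicate below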;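 further: 0% = neutral control wells and 100% = positive control wells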
PglD confirm: PglD acetyltransferase inhibitors, confirmation, biochemical, DTNB absorbance, single point, cherry-picked samples. shares compounds with PglD DTNB. Purified C. jejuni PglD, DTNB absorbance 412 nm. inhibition, % at 20 µM. 320 tested, under 10 active;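 active means mean inhibition across replicates of at least 20% with every single replicate also at 20% or more; inconclusive means mean inhibition at least 20% but some replicate falls below 20%; inactive means mean inhibition under 20% and not all replicates reach it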;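 further: initial rate of CoA release by acetyl transfer from AcCoA to the UDP-4-amino sugar; 0% = median of neutral control wells and 100% = median of positive control wells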
* = called active by the depositor; i = inactive; u = inconclusive; x = no result given; [ ] = another dose, or the depositor's remark.

SMILES | DENV2 CPE | FN deposition inh | PglD DTNB | Ecoli rRNA inh | HIV Env fusion | PGC1a acetyl inh | PglD confirm
O=C(O)/C(=C\c1ccc(Br)cc1)NC(=O)c1cccs1 | 1 | 1 | 25* | 0 | -3 | 16 | 2
C[C@@H]1CN([C@H](C)CO)C(=O)CCCn2nncc2CO[C@@H]1CN(C)S(=O)(=O)c1ccc(Oc2ccccc2)cc1 | -13 | 16 | 4 | 3 | -17 | -5 | x
CO[C@H]1CN(C)C(=O)c2cc(NC(=O)c3cccc(F)c3)ccc2OC[C@@H](C)NC[C@H]1C | 13 | 9 | -1 | 0 | x | -11 | x
O=C1c2ccccc2CCc2ccccc21 | 6 | -4 | 1 | -5 | -1 | -4 | x
CC(C)NC(=O)Nc1ccc2c(c1)C(=O)N([C@H](C)CO)C[C@@H](C)[C@@H](CN(C)Cc1ccccc1)OCCCC[C@H](C)O2 | 4 | -2 | 5 | -8 | -10[16.7 µM] | 9 | x
CC(=O)N(Cc1cc(=O)[nH]c2ccccc12)c1cccc(C)c1 | x | x | 6 | x | x | 34 | x
Cc1ccc(CN(c2ccc(C(=O)NCc3ccc4c(c3)OCO4)cc2)S(C)(=O)=O)cc1 | x | x | 27* | x | -14 | 2 | -2
C[C@H](CO)N1C[C@H](C)[C@H](CN(C)S(=O)(=O)c2cccs2)OCc2ccccc2-c2c(n(C)c3ccccc23)C1=O | 0 | 7 | -2 | -3 | 17[16.7 µM] | -17 | x
C[C@@H]1CN([C@H](C)CO)S(=O)(=O)c2ccc(C3=CCCC3)cc2O[C@@H]1CN(C)C(=O)Cc1ccncc1 | -1 | -3 | -1 | -1 | 2[16.7 µM] | -6 | x
Cc1ccc(S(=O)(=O)N(C)C[C@H]2Oc3ccc(NC(=O)Nc4c(C)noc4C)cc3CC(=O)N([C@H](C)CO)C[C@H]2C)cc1 | 2 | x | -1 | 2 | -6[16.7 µM] | 4 | x
CCCNC(=O)C[C@@H]1CC[C@@H]2[C@H](COc3ccc(NC(=O)NC(C)C)cc3C(=O)N2C)O1 | 17 | -11 | 0 | 3 | x | 0 | x
O=C(NCCC1=CCCCC1)c1cnsn1 | x | x | 42* | x | x | -2 | -1
O=C(C1CCC1)N1C[C@@H]2N[C@H](C1)C2c1ccc(-c2ccncc2)cc1 (some centres undefined) | -4 | 4 | x | 5 | x | 7 | x
O=C(NCc1ccco1)C1OCCc2ccccc21 (centres undefined) | x | x | 25* | x | x | -2 | -1
O=C1CSCN1c1ccc(Cl)cc1 | u | -4 | 83* | 4 | -4 | 2 | 9
CCCNC(=O)C[C@H]1CC[C@H]2[C@@H](COC[C@H](O)CN2Cc2ccncc2)O1 | 6 | -5 | 0 | -3 | x | -2 | x
CC(C)[C@@H]1CC2=C(C(=O)OC(C)(C)O2)[C@H](CCc2ccccc2)O1 | 42* | 6 | x | 2 | -3 | x | x
CCOC(=O)C1CCCN(C2CC(=O)N(c3ccccc3)C2=O)C1 (centres undefined) | -6 | 7 | 27* | 3 | 27 | 6 | -3
COc1ccc(CSc2nc(O)cc(=O)n2CC(C)C)cc1F | 2 | -11 | 21* | 4 | -4 | 10 | 2
Cc1ccc(S(=O)(=O)N(C)[C@H]2C[C@H]3c4cc(-c5ccc6c(c5)OCO6)ccc4CCN3C[C@H]2[C@H](C)O)cc1 | 32* | -13 | x | 29 | -13 | x | x
O=C(CSc1ccccc1)NCCc1ccc(F)cc1 | -1 | -16 | 76* | 11 | -4 | x | -1
CC1=CC(=NOC(=O)/C=C/c2ccccc2)C=C(C)C1=O | x | x | 28* | x | x | -18 | -1
COC(=O)[C@]1(C)N[C@H](CN(C)S(=O)(=O)c2ccc(C)cc2)[C@@H]2C(=O)N(C)C(=O)[C@@H]21 | -1 | 13 | -1 | -6 | -22 | x | x
Cc1ccc(S(=O)(=O)N(C)C[C@H]2Oc3ccc(NC(=O)c4ccncc4)cc3C(=O)N([C@@H](C)CO)C[C@@H]2C)cc1 | u | x | -1 | -6 | x | -5 | x
O=C(CCCNS(=O)(=O)c1cccs1)N1CCN(c2cccc(Cl)c2)CC1 | x | x | 1 | x | 71* | -1 | x
SMILES | DENV2 CPE | FN deposition inh | PglD DTNB | Ecoli rRNA inh | HIV Env fusion | PGC1a acetyl inh | PglD confirm
COc1ccc2c(c1)C(=O)c1ccccc1CO2 | x | x | 40* | x | x | 4 | 2
Clc1ccc(-c2noc(CN3CCCC3)n2)cc1 | x | x | 31* | x | x | 5 | -4
C[C@H]1CN([C@@H](C)CO)C(=O)c2cc(NS(=O)(=O)c3ccc(Cl)cc3)ccc2O[C@H]1CN(C)S(=O)(=O)c1ccccc1 | -4 | x | 3 | 0 | 11[16.7 µM] | 6 | x
Cc1ccc2c(CN3CCN(Cc4ccc5c(c4)OCO5)CC3)cc(=O)oc2c1C | -1 | 3 | -2 | 16 | x | 10 | x
COc1ccc(CN(C)C[C@@H]2OCCCC[C@H](C)Oc3ccc(NC(=O)Nc4ccc(OC)cc4)cc3C(=O)N([C@H](C)CO)C[C@@H]2C)cc1 | 15 | -23 | -1 | -9 | 20[16.7 µM] | -2 | x
O=C(C[C@H]1C=C[C@H](NC(=O)c2ccccc2)[C@H](CO)O1)NCc1ccc(Oc2ccccc2)cc1 | 31* | 3 | x | -9 | x | -1 | x
O=C(NN=Cc1c(O)ccc2ccccc12)C1CC1 | -1 | 10 | -1 | -17* | 21 | 9 | x
Cc1noc(C)c1S(=O)(=O)Nc1ccc2c(c1)CC(=O)N([C@@H](C)CO)C[C@H](C)[C@H](CN(C)Cc1ccc(C(=O)O)cc1)O2 | 5 | x | -3 | 0 | 9[16.7 µM] | 6 | x
O=C1CNC[C@H]2[C@@H](c3ccc(C4=CCCCC4)cc3)[C@H](CO)N12 | -9 | -12 | x | 3 | x | 0 | x
CCCCCC(=O)N1C[C@H](n2cc(-c3ccc(F)cc3)nn2)[C@@H](O)C[C@@H]1c1ccc(C)cc1 | 0 | -2 | -4 | -14 | 1 | 67* | x
c1ccc(COc2ncnc3c2ncn3CCCNCc2cccs2)cc1 | u | 5 | 28* | 8 | 6 | x | 1
Oc1cc2c(cc1CN1CCN(c3cccc(C(F)(F)F)c3)CC1)CCC2 | x | 8 | 55* | x | 23 | 9 | 1
C[C@H]1CN([C@@H](C)CO)C(=O)c2cc(/C=C/c3ccccc3)cnc2O[C@H]1CN(C)Cc1cccnc1 | -5 | x | 2 | -3 | 10[16.7 µM] | 4 | x
CC=Cc1ccc2n(c1=O)C[C@@H]1[C@@H](CO)[C@H](C(=O)NCCC)[C@H]2N1Cc1nccs1 (mixture of isomers) | 2 | x | -2 | 4 | x | x | x
CN(C)C(=O)CSc1nnc(-c2cc(-c3cccs3)nc3ccccc23)o1 | x | x | 54* | x | x | -12 | -8
CCS(=O)(=O)Nc1ccc2c(c1)C(=O)N(C)C[C@H](OC)[C@@H](C)CN(CCC(F)(F)F)[C@@H](C)CO2 | 7 | 6 | 0 | -1 | 45[16.7 µM] | 8 | x
